ChEMBL document CHEMBL1126195, “A new, general synthetic route to multidentate N,S ligands for use in technetium-99m radiopharmaceuticals. Preparation of diamido disulfur, diamino dithiol, and tripodal N3S3 prototypes. Comparative biodistributions of [99mTcvO-DADS]- analogues which contain 5,5,5- and 5,7,5-membered chelate ring …” (J Med Chem, 1992)

Columns and labels:
Rattus norvegicus [1] = species: Rattus norvegicus; assay: Biodistribution was reported in rat heart after 1 min.; format: ADME, organism-based; conditions: in vivo
In short: (§1)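 Female Sprague-Dawley rats (~200 g average, n = 3 per time point) were anesthetized with Metofane. They received 0.2 mL of 99mTc complex (50 µCi) by jugular vein injection. Rats were killed by cervical dislocation at early times or CO2 at later times. Blood (1 mL), brain, heart, a liver sample and one kidney were weighed and gamma-counted (100-150 keV) against standards. Values are average % injected dose/organ.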

Rattus norvegicus [2] = species: Rattus norvegicus; assay: Biodistribution was reported in rat heart after 30 min.; format: ADME, organism-based; conditions: in vivo, 0.5 h; in short: as §1
Rattus norvegicus [3] = species: Rattus norvegicus; assay: Biodistribution was reported in rat blood after 15 min.; format: ADME, organism-based; conditions: in vivo, 0.25 h; in short: as §1
Rattus norvegicus [4] = species: Rattus norvegicus; assay: Biodistribution was reported in rat brain after 60 min.; format: ADME, organism-based; conditions: in vivo, 1 h; in short: as §1
Rattus norvegicus [5] = species: Rattus norvegicus; assay: Biodistribution was reported in rat heart after 60 min.; format: ADME, organism-based; conditions: in vivo, 1 h; in short: as §1
Rattus norvegicus [6] = species: Rattus norvegicus; assay: Biodistribution was reported in rat blood after 1 min.; format: ADME, organism-based; conditions: in vivo; in short: as §1
Rattus norvegicus [7] = species: Rattus norvegicus; assay: Biodistribution was reported in rat kidney after 5 min.; format: ADME, organism-based; conditions: in vivo; in short: as §1
Rattus norvegicus [8] = species: Rattus norvegicus; assay: Biodistribution was reported in rat blood after 5 min.; format: ADME, organism-based; conditions: in vivo; in short: as §1
Rattus norvegicus [9] = species: Rattus norvegicus; assay: Biodistribution was reported in rat kidney after 1 min.; format: ADME, organism-based; conditions: in vivo; in short: as §1
Rattus norvegicus [10] = species: Rattus norvegicus; assay: Biodistribution was reported in rat kidney after 30 min.; format: ADME, organism-based; conditions: in vivo, 0.5 h; in short: as §1
Rattus norvegicus [11] = species: Rattus norvegicus; assay: Biodistribution was reported in rat liver after 30 min.; format: ADME, organism-based; conditions: in vivo, 0.5 h; in short: as §1
Rattus norvegicus [12] = species: Rattus norvegicus; assay: Biodistribution was reported in rat heart after 15 min.; format: ADME, organism-based; conditions: in vivo, 0.25 h; in short: as §1
Rattus norvegicus [13] = species: Rattus norvegicus; assay: Biodistribution was reported in rat liver after 1 min.; format: ADME, organism-based; conditions: in vivo; in short: as §1
Rattus norvegicus [14] = species: Rattus norvegicus; assay: Biodistribution was reported in rat liver after 60 min.; format: ADME, organism-based; conditions: in vivo, 1 h; in short: as §1
Rattus norvegicus [15] = species: Rattus norvegicus; assay: Biodistribution was reported in rat brain after 30 min.; format: ADME, organism-based; conditions: in vivo, 0.5 h; in short: as §1
Rattus norvegicus [16] = species: Rattus norvegicus; assay: Biodistribution was reported in rat kidney after 60 min.; format: ADME, organism-based; conditions: in vivo, 1 h; in short: as §1
Rattus norvegicus [17] = species: Rattus norvegicus; assay: Biodistribution was reported in rat liver after 15 min.; format: ADME, organism-based; conditions: in vivo, 0.25 h; in short: as §1
Rattus norvegicus [18] = species: Rattus norvegicus; assay: Biodistribution was reported in rat heart after 5 min.; format: ADME, organism-based; conditions: in vivo; in short: as §1
Rattus norvegicus [19] = species: Rattus norvegicus; assay: Biodistribution was reported in rat kidney after 15 min.; format: ADME, organism-based; conditions: in vivo, 0.25 h; in short: as §1
Rattus norvegicus [20] = species: Rattus norvegicus; assay: Biodistribution was reported in rat brain after 5 min.; format: ADME, organism-based; conditions: in vivo; in short: as §1
Rattus norvegicus [21] = species: Rattus norvegicus; assay: Biodistribution was reported in rat brain after 15 min.; format: ADME, organism-based; conditions: in vivo, 0.25 h; in short: as §1
Rattus norvegicus [22] = species: Rattus norvegicus; assay: Biodistribution was reported in rat brain after 1 min.; format: ADME, organism-based; conditions: in vivo; in short: as §1
Rattus norvegicus [23] = species: Rattus norvegicus; assay: Biodistribution was reported in rat blood after 60 min.; format: ADME, organism-based; conditions: in vivo, 1 h; in short: as §1
Rattus norvegicus [24] = species: Rattus norvegicus; assay: Biodistribution was reported in rat blood after 30 min.; format: ADME, organism-based; conditions: in vivo, 0.5 h; in short: as §1
Rattus norvegicus [25] = species: Rattus norvegicus; assay: Biodistribution was reported in rat liver after 5 min.; conditions: in vivo

Dose/organ (Rattus norvegicus [1]) [%] | Dose/organ (Rattus norvegicus [2]) [%] | Dose/organ (Rattus norvegicus [3]) [%] | Dose/organ (Rattus norvegicus [4]) [%] | Dose/organ (Rattus norvegicus [5]) [%] | Dose/organ (Rattus norvegicus [6]) [%] | Dose/organ (Rattus norvegicus [7]) [%] | Dose/organ (Rattus norvegicus [8]) [%] | Dose/organ (Rattus norvegicus [9]) [%] | Dose/organ (Rattus norvegicus [10]) [%] | Dose/organ (Rattus norvegicus [11]) [%] | Dose/organ (Rattus norvegicus [12]) [%] | Dose/organ (Rattus norvegicus [13]) [%] | Dose/organ (Rattus norvegicus [14]) [%] | Dose/organ (Rattus norvegicus [15]) [%] | Dose/organ (Rattus norvegicus [16]) [%] | Dose/organ (Rattus norvegicus [17]) [%] | Dose/organ (Rattus norvegicus [18]) [%] | Dose/organ (Rattus norvegicus [19]) [%] | Dose/organ (Rattus norvegicus [20]) [%] | also measured | Compound
0.17 | 0.04 | 3.64 | 0 | 0.03 | 24.64 | 1.6 | 5.18 | 2.2 | 1 | 61.12 | 0.1 | 66.32 | 47.68 | 0.01 | 0.92 | 71.36 | 0.1 | 1.2 | 0.01 | Dose/organ (Rattus norvegicus [21]): 0.01%; Dose/organ (Rattus norvegicus [22]): 0.05%; Dose/organ (Rattus norvegicus [23]): 2.1%; Dose/organ (Rattus norvegicus [24]): 2.52%; Dose/organ (Rattus norvegicus [25]): 61.6% | O=C(CSC(=O)c1ccccc1)NCC(c1ccccc1)C(CNC(=O)CSC(=O)c1ccccc1)c1ccccc1 (stereo not given)
0.38 | 0.02 | 4.62 | 0 | 0.01 | 31.08 | 5.4 | 9.52 | 16.5 | 1.92 | 0.88 | 0.08 | 17.44 | 0.56 | 0 | 1.14 | 3.84 | 0.18 | 5.04 | 0.03 | Dose/organ (Rattus norvegicus [21]): 0.01%; Dose/organ (Rattus norvegicus [22]): 0.06%; Dose/organ (Rattus norvegicus [23]): 0.56%; Dose/organ (Rattus norvegicus [24]): 0.98%; Dose/organ (Rattus norvegicus [25]): 6.96% | O=C(CSC(=O)c1ccccc1)NCCCCNC(=O)CSC(=O)c1ccccc1
